Reference: the EternaBench riboswitch data

Test system: MS2 coat protein
Experiment: apparent Kd, MS2 coat protein; higher = weaker binding; RNA-MaP array; FMN 200 µM where present
Method in brief: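 Stalled E. coli RNA polymerase produced the designs on Illumina sequencing-chip clusters. SNAP-549-labelled MS2 coat protein was added from 0.7 or 1.5 nM, doubling to 3 µM, without and then with constant ligand, in 100 mM Tris-HCl pH 7.5, 80 mM KCl, 4 mM MgCl2, BSA, DTT, yeast tRNA and Tween-20. The apparent Kd is the median of filtered per-cluster fits of green signal normalised to red-channel RNA signal and control-cluster median Fmax.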

[1] = designed as: OFF switch for flavin mononucleotide, no ligand
[2] = ligand present: flavin mononucleotide, designed as: OFF switch for flavin mononucleotide
[3] = designed as: ON switch for flavin mononucleotide, no ligand
[4] = ligand present: flavin mononucleotide, designed as: ON switch for flavin mononucleotide

Sequence	apparent Kd [1] [nM]	apparent Kd [2] [nM]	apparent Kd [3] [nM]	apparent Kd [4] [nM]
UUUGAAUAGGUAGGAUAUACAUACAUUCCUACAUUACUAACAUGAGGAUCACCCAUGUAUACAUUGUAGAAGGACCAGAUUGAU	26.1	23.9	–	–
UUUGAAUUGCAAGGAUAUCUUAUUUAGAUUUUAAGAGAAGGUGCUUUAUAGUUACAUGAGGAUCACCCAUGUAUUUCUUUUUAU	–	–	25.5	17.7
UUUGAGUUCCGAGACCGCGGGUUCACAGAAGGCAUUAUUACAUGAGGAUCACCCAUGUGGGUACAUGAGGAUAUGUGAUAUGCG	–	–	20.5	6.99
UUUGAUUGCACAGGAUAUUGUCAUUUGAGUUGUCAAGAAGGGUGUACAUGAGGAUCACCCAUGUAAUGGUUGCCUCGCUGACUU	95.7	272	–	–
UUUGCAUUCCGAGGAUAUUCAUAUAAUAAAUACACAUGAGGAUCACCCAUGUGGCGAUAGCCUAGGGAGAAGGCGGUUUGCUUU	–	–	22.3	24
UUUGCAUUCCGAGGAUAUUCUUUUAUUGUCUUCACAUGAGGAUCACCCAUGUGGCGCUUGCGCCGGGAGAAGGCGGUUUGCUUU	–	–	23.9	24.5
UUUGGGAACUCUAUGGGCCGCUACAUGAGGAUCACCCAUGUGCAGGAUAUAGGUGUUACUACCGCCUAGAAGGGCACAGACUGA	23.4	42.5	–	–
UUUGGGUGGCUGGAGGAUAUUCUUGUGGUUACAUGAGGAUCACCCAUGUGUCGCGCGGUACGCGAGGAGAAGGCUGGCGGCCGUU	–	–	327	56.2
UUUGUAAUGUCAGGAUAUAUAAUAAGUCAUACAGUAGAAGGGAUAAUUAUACUCAUGUACAUGAGGAUCACCCAUGUUAAAUAU	–	–	80.1	45.6
UUUGUCGGAGUAGGAUAUCAAAUAGAGGGUGUAUGAGAAGGACUUAGACAUGAGGAUCACCCAUGUGUGGGUCGCCUCGAUCUC	6.88	10.9	–	–
UUUGUGUGAGGAUAUUAAUUGCAAGCGAAUAGGCUUGUGAUUGAGAAGGCACAUGAGGAUCACCCAUGUUCCUU	18.1	151	–	–
UUUUAACAUGAGGAUCACCCAUGUGAGGAUAUCGAAAUUUAUAUUAAUAUUAAUUUAUCGAGAAGGCACAUUUU	107	133	–	–
UUUUAACAUGAGGAUCACCCAUGUGAGGAUAUCGAAAUUUAUAUUUAUAUUAAUAUUUCGAGAAGGCACAUUUU	195	191	–	–
UUUUAACAUGAGGAUCACCCAUGUGAGGAUAUCGAAAUUUAUAUUUAUAUUUAUAUAUCGAGAAGGCACAUUUU	128	127	–	–
UUUUAACAUGAGGAUCACCCAUGUGAGGAUAUCGAAAUUUAUAUUUAUAUUUAUUAAACGAGAAGGCACAUUUU	70.2	100	–	–
UUUUAACAUGAGGAUCACCCAUGUGAGGAUAUCGAAUUUUUUAUUAAUAUUAAUAAAACGAGAAGGCACAUUUU	63.1	70.2	–	–
UUUUACCGAGGAUAUACAUUUUUUUUAUUAUCCUCAUUAUUACAUGAGGAUCACCCAUGUAGAAGGCGGAUUUU	52.9	112	–	–
UUUUAUUAGUAAGGAUAUACUAGCGAUGAGCUUGUAGAAGGUACAGUCUUAUGUAUAACAUGUUAACAUGAGGAUCACCCAUGU	–	–	38.6	22.4
UUUUCUACUGAGGAUAUUAUAUUACCCGACUGAUAAGAAGGCAGUACAUGAGGAUCACCCAUGUGGGUAGCCAU	21.8	31	–	–
UUUUUACAUGAGGAUCACCCAUGUCAGGAUAUGCUUAUAUUUUAUUAUUUUAUUUUUUGCAGAAGGGACUAUUA	91.8	68	–	–
UUUUUACUUGCAGGAUAUGGAGACAUGAGGAUCACCCAUGUAUGAUAAGCUAAAUUAUGCUGUGGCCAGAAGGGUAUUGUUCUU	–	–	72	52.9
UUUUUUGUUGUGAGGAUAUCGUAGUUAUUUUGUUACGAGAAGGCACAUGAGGAUCACCCAUGUUUUUUGAUGUU	23.8	82.6	–	–
UUUUUUGUUGUGAGGAUAUCGUAUUCUUUUUGUUACGAGAAGGCACAUGAGGAUCACCCAUGUUUCUUGAUGUU	15.8	27.3	–	–
UUUUUUGUUGUGAGGAUAUCGUUGUUGUUGUGGAUCGAGAAGGCACAUGAGGAUCACCCAUGUUUGUUGUGGUU	89.1	220	–	–
UUUUUUGUUGUGAGGAUAUCGUUUUUGUUUUGGAUCGAGAAGGCACAUGAGGAUCACCCAUGUUUGUUGUGGUU	88.8	159	–	–
UUUUUUUAUAAGGAUAUGGGAGUCGAUAGACACCCAGAAGGUAUAACAUGAGGAUCACCCAUGUGUCCUUUUUU	21.2	24.1	–	–
UUUUUUUUUAGAGGAUAUAUUGUGUGUUAUAUAAUAGAAGGCUAAACAAACAUGAGGAUCACCCAUGUUGUCCAUGUCGUCGGC	–	–	15.3	20.7
